This is an account of results in ChEMBL document CHEMBL5104108, “Concise synthesis and biological activity evaluation of novel pyrazinyl-aryl urea derivatives against several cancer cell lines, which can especially induce T24 apoptotic and necroptotic cell death” (RSC Med Chem, 2022).

The MRT last is a mean duration of stay, worked out from the concentration-time curve. What is called AUC(0-t) is exposure summed from dosing to a finite time, without extrapolation to infinity. A higher AUC(0-t) goes with more exposure. One may read the Cmax as the maximum level reached in the sampled fluid or tissue. By pIC50 is commonly meant −log10 of the IC50, conventionally taken in molar units. A low value points to a large IC50.

Data set [1] can be described thus: MRT (0 to 48 hrs) in Sprague-Dawley rat at 12 mg/kg, IG measured HPLC analysis. The data set is classed as ADME, organism-based. The note with it: in vivo, po. In short, it runs like this: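 Fasted (12 h) male-unspecified Sprague-Dawley rats (250 ± 20 g), n = 6 per group. Single intragastric dose of suspension (2 mg mL−1 in Tween 80/0.9% NaCl 1.5:5 v/v). Orbital blood drawn at 0.5–48 h and plasma assayed by reversed-phase C18 HPLC-UV. One-compartment fit, weight 1.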

Data set [2] relates to T-24. In words: Up-regulation of MLKL expression in human T24 cells at 2.5 to 7.5 uM measured by ELISA assay. In kind it is functional, cell-based. The settings on record: dose 2.5-7.5 µM. In short, it runs like this: (§1)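 T24 cells pretreated, collected, diluted in PBS, counted and stored overnight at −20 °C. After membrane disruption, lysates centrifuged at 5000 × g for 5 min (4 °C). RIPK1, RIPK3 and MLKL levels then measured with ELISA kits.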
For orientation: An ELISA detects its analyte on a solid surface through an enzyme-linked reagent.

Data set [3] relates to T-24. Kind of data set: Induction of apoptosis in human T24 cells assessed as increase in caspase-3 expression at 0 to 5 uM measured by Western blot analysis. The settings on record: dose 0-5 µM. In kind it is functional, cell-based. In short, it runs like this: (§2)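 Apoptosis-related proteins measured by Western blot in T24 lysates: 40 μg protein per lane by SDS-PAGE, PVDF transfer, primary and peroxidase-linked secondary antibodies, ECL detection, densitometry of gray values with β-actin as loading control.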

The subject of data set [4] is T-24. In words: Down-regulation of p-RIPK3 expression in human T24 cells at 7.5 to 10 uM measured in presence of 60 uM Nec-1 after 16 hrs by Western blot analysis. In kind it is functional, cell-based. The settings on record: dose 7.5-10 µM. In short, it runs like this: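 T24 cells co-incubated 16 h with or without Nec-1 (60 μM). Lysates quantified by BCA, 40 μg protein resolved by SDS-PAGE, transferred to PVDF, probed with primary and peroxidase-conjugated secondary antibodies, detected by ECL. Band gray values normalized to β-actin loading control.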

A short description of data set [5]: Absorption rate constant in Sprague-Dawley rat at 6 mg/kg, IG measured HPLC analysis. In kind it is ADME, organism-based. The settings on record: in vivo, po.
Data set [6] can be described thus: AUMC in Sprague-Dawley rat at 12 mg/kg, IG measured HPLC analysis. In kind it is ADME, organism-based. The note with it: in vivo, po.
Data set [7] relates to T-24. In words: Induction of necroptosis in human T24 cells assessed as viable cells at 7.5 uM and measured by trypan blue exclusion assay. The data set is classed as functional. The settings on record: read-out: Activity. In short, it runs like this:
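T24 cells (2 × 10^5/well) exposed for 16 h with or without Nec-1 (60 μM), then stained with trypan blue. Viable and dead cells counted. Result given as % viable cells relative to untreated control.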

In data set [8] the test system is T-24. In words: Induction of apoptosis in human T24 cells assessed as apoptotic cells at 7.5 uM measured after 10 hrs by Annexin-V/FITC and propidium iodide staining based flow cytometry analysis. In kind it is functional. The gist of the method:
(§3)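 T24 cells in 60 mm dishes treated 10 h at 37 °C, collected, PBS-washed, resuspended in binding buffer, stained with Annexin V-FITC and PI for 15 min at room temperature in the dark. At least 1 × 10^4 events per sample by flow cytometry; apoptotic cells = early (Annexin+/PI−) plus late (Annexin+/PI+). Triplicate experiments.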

Data set [9] has as its system T-24. Kind of data set: Up-regulation of RIPK3 expression in human T24 cells at 7.5 to 10 uM measured after 16 hrs by Western blot analysis. The data set is classed as functional, cell-based. The settings on record: dose 7.5-10 µM. On the technique in general: A western blot detects proteins with antibodies after separation by electrophoresis.
Data set [10] concerns T-24. In words: Down-regulation of VEGFR-1 mRNA expression in human T24 cells at 7.5 uM measured in presence of 25 uM apatinib by RT-PCR analysis. In kind it is functional, cell-based.
The subject of data set [11] is T-24. Kind of data set: Induction of apoptosis in human T24 cells assessed as apoptotic cells at 2.5 uM measured after 10 hrs by Annexin-V/FITC and propidium iodide staining based flow cytometry analysis. The data set is classed as functional. The gist of the method:
as §3

Data set [12] concerns T-24. In words: Up-regulation of RIPK3 mRNA expression in human T24 cells at 7.5 to 12.5 uM measured by RT-PCR analysis. In kind it is functional, cell-based. The settings on record: dose 7.5-12.5 µM. In short, it runs like this: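 Total T24 RNA extracted with TRIzol. RT-PCR normalized to GAPDH, relative expression by 2−ΔΔCt versus control. Incubation 16 h for RIPK1/RIPK3/MLKL. At least three independent experiments, each in triplicate.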

Data set [13] deals with T-24. Kind of data set: Up-regulation of RIPK1 expression in human T24 cells at 2.5 to 7.5 uM measured by ELISA assay. In kind it is functional, cell-based. The settings on record: dose 2.5-7.5 µM. The gist of the method: as §1
The nature of data set [14]: AUC (0 to 48 hrs) in Sprague-Dawley rat at 12 mg/kg, IG measured HPLC analysis. In kind it is ADME, organism-based. The arrangement: time < 48 hr, dose 12 mg/kg, route ig. The note with it: in vivo, po.
Data set [15] can be described thus: Cmax in Sprague-Dawley rat at 6 mg/kg, IG measured HPLC analysis. In kind it is ADME, organism-based. The arrangement: dose 6 mg/kg, route ig. The settings on record: in vivo, po.
Data set [16] relates to T-24. Kind of data set: Up-regulation of RIPK2 expression in human T24 cells at 7.5 to 10 uM measured after 16 hrs by Western blot analysis. In kind it is functional, cell-based. The settings on record: dose 7.5-10 µM.
Data set [17] relates to T-24. In words: Up-regulation of caspase-8 mRNA expression in human T24 cells at 2.5 to 7.5 uM measured after 10 hrs by RT-PCR analysis. In kind it is functional, cell-based. The settings on record: dose 2.5-7.5 µM.
Data set [18] deals with T-24. In words: Induction of apoptosis in human T24 cells assessed as increase in cleaved caspase-3 expression at 0 to 5 uM measured by Western blot analysis. In kind it is functional, cell-based. The note with it: dose 0-5 µM. The gist of the method:
as §2

For data set [19], the system named is T-24. In words: Down-regulation of VEGFR-2 mRNA expression in human T24 cells at 7.5 uM measured in presence of 25 uM apatinib by RT-PCR analysis. The data set is classed as functional, cell-based.
In data set [20] the test system is T-24. Kind of data set: Induction of mitochondrial dysfunction in human T24 cells assessed as decrease in mitochondrial membrane potential at 5 to 10 uM measured by JC-1 staining based assay. In kind it is functional, cell-based. The settings on record: dose 5-10 µM. The gist of the method:
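Floating and adherent T24 cells pooled after pretreatment. Washed in cold PBS and stained in the dark with JC-1 (10 μg mL−1). Red and green fluorescence imaged by laser scanning confocal microscopy, five random fields per sample.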

Data set [21] relates to T-24. In words: Induction of necroptosis in human T24 cells assessed as necrotic cells at 7.5 to 12.5 uM measured after 16 hrs by flow cytometry analysis. The data set is classed as functional, cell-based. The settings on record: dose 7.5-12.5 µM. In short, it runs like this: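 T24 cells in 60 mm dishes treated at 37 °C for 16 h with or without Nec-1 (60 μM). Washed thrice in PBS, then stained with Annexin V-FITC/PI for 15 min at room temperature in the dark. Flow cytometry, ≥1 × 10^4 events. Necrotic fraction taken as Annexin−/PI+. Done in triplicate.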

Another data set has as its system MGC-803. In words: Antiproliferative activity against human MGC-803 cells measured after 48 hrs by MTT assay. The settings on record: MGC-803, 48 h. In kind it is functional, cell-based. The gist of the method:
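Cells seeded 5 × 10^3 per well, grown overnight at 37 °C, then exposed to compound at final 1–40 μM (1, 2.5, 5, 7.5, 10, 12.5, 15, 20, 30, 40 μM) for the stated period. MTT added, 4 h at 37 °C, formazan dissolved in DMSO, absorbance read. IC50 = concentration killing 50% of cells relative to untreated control; mean ± S.D. of four independent experiments.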
(In general: Tetrazolium assays rely on reduction of a dye to a coloured formazan, in cell work by metabolically active cells.)

The nature of data set [22]: Selectivity index, ratio IC50 for antiproliferative activity against human HCV-29 cells over IC50 for antiproliferative activity against human T24 cells. The settings on record: HCV-29 cells versus T24 cells. In kind it is toxicity, cell-based. The gist of the method: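 MTT assay, 48 h exposure at final 1–40 μM in T24 and normal bladder epithelial HCV29 cells (5 × 10^3/well, seeded overnight, 37 °C). MTT added for 4 h and formazan dissolved in DMSO. IC50 taken relative to untreated control, four parallel samples. SI = IC50(HCV29)/IC50(T24).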

In data set [23] the test system is T-24. In words: Down-regulation of VEGFR-1 mRNA expression in human T24 cells at 5 to 10 uM measured by RT-PCR analysis. The data set is classed as functional, cell-based. The settings on record: dose 5-10 µM.

pIC50: −log10 of the molar value. Active and inactive are the calls of the source. The calls are words filed in the database; no cut-off is given here.

`O=C(Nc1ccc(C(F)(F)F)cc1)Nc1cccc(CNc2nccnc2Cl)c1` came in with an MRT last in data set [1] of 10.3 h. For the same molecule, the result with T-24 [2], with T-24 [3], with T-24 [4], in the data set with T-24 [9], in the data set with T-24 [10] and in the data set with T-24 [12] was Active. For the same molecule, the outcome with T-24 [13], in the data set on T-24 [16], in the data set with T-24 [17], in the data set with T-24 [18], with T-24 [19] and in the data set with T-24 [20] was Active. Moreover, the result in the data set with T-24 [21] and in the data set with T-24 [23] was Active. In [5], this molecule showed a Ka of 0.098 h⁻¹. The molecule further came in with an AUMC in data set [6] of 1494860 hr2.ng/ml. The viability at 7.5 µM with T-24 [7] amounted to 51%. In addition, the results for the Activity in the data set on T-24 [8] and in the data set on T-24 [11] were 21.41% and 9.01%, respectively. The molecule further returned an AUC(0-t) at 48 h in [14] of 75800 ng·h/mL. This molecule came in with a maximum concentration (Cmax) in data set [15] of 1190 ng/mL. In the data set with MGC-803, the pIC50 was 5.16. Also, in data set [22], the SI amounted to 6.56.
